# High-throughput results as filed in PubChem BioAssay.
# Most compounds without a hit are left out; they make up all but 2.2% or so of the library.
# dFosB act: activators of mouse delta FosB homodimer; P13346; purified delta FosB, TAMRA-CDK5 oligo fluorescence polarization; percent of positive-control signal above neutral wells; activation, % at 25 µM; 0.99% of 340,000 active; AID 493131;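 active = mean activation above about 17%, with every replicate also reaching it, limit read from the data, passing the limit was not always enough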
# S100A4 inh HTS: S100A4-myosin IIA interaction inhibition | P26447 | S100A4/TAMRA-MyoIIA peptide fluorescence polarization | inhibition, % at 10.7 µM | 0.14% of 360,000 active;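 active = mean inhibition of at least 70% across replicates, with every replicate also reaching that level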
# Target sequence (P26447 whole entry, looked up): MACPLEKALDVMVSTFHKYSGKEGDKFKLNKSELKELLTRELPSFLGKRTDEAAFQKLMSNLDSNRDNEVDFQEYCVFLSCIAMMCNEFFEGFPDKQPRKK
#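 Test system: S100A4 monomer protein; Medium: HEPES pH 7.2 with CaCl2, KCl, NaCl, DTT, Triton; Probe or stimulus: TAMRA-labelled myosin IIA heavy-chain peptide probe, 5 nM; Doses: one dose per compound; Times: polarization read 5 min after assay mix addition, stable 5–60 min; Benchmarks: neutral control DMSO, positive control TFP.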
# F508del corr: CFTR F508del correction in bronchial cells; CFBE cells, YFP halide quenching; stimulated with forskolin plus potentiator P3; % fluorescence drop versus neutral controls; activity (quench increase), % at 7.58 µM; 0.36% of 350,000 active; AID 720511;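 active = mean added fluorescence quench of at least 8% versus neutral control, with both replicates also reaching 8%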;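 also: cells transiently co-express mutant CFTR-F508del with the halide-sensitive YFP; corrector assay measuring rescue of mutant channel to the surface after 24 h compound exposure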
# FGF22 binding: FGF22 (human) thermal shift binding. Q9HCT0. recombinant FGF22 thermal shift, SYPRO orange fluorescence; percent of sucrose octasulfate shift, DMSO zero. activity (Tm shift, normalised), % at 9.99 µM. 1.5% of 340,000 active. AID 651658;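 active = mean Tm shift, scaled 0 neutral to 100 positive control, at about 1.3% or above, every replicate too, limit read from the data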
# Target sequence (Q9HCT0 whole entry, looked up): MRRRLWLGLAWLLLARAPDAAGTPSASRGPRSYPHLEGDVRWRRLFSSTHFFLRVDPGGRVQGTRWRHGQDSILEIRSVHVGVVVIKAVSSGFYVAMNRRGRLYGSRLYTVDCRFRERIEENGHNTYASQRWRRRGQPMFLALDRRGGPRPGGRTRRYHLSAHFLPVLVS
# Numbers without * were called inactive; ? = inconclusive; . = no result shown.
SMILES,dFosB act,S100A4 inh HTS,F508del corr,FGF22 binding
CN(C)c1ccc(/C=C/c2cccc[n+]2[O-])cc1,-5,-2,-1,0
COc1ccc(C(=O)Nc2ccc(NC(=O)c3cccc(F)c3)cn2)cc1,2,-21,13*,1
C[C@@H]1CN([C@H](C)CO)C(=O)c2cc(-c3cccnc3)cnc2O[C@@H]1CN(C)Cc1ccc(-c2ccccc2)cc1,.,5,6,0
O=C(c1cnccn1)N1CC2(C1)[C@@H](c1ccccc1)[C@@H](CO)N2C(=O)c1ccccc1,.,1,2,0
C#CCOc1ccccc1CNc1ccccc1,3,-16,1,43*
NC(=S)c1cc2ccc(O)cc2oc1=O,-7,.,.,.
Cc1cccc(Nc2nc(N)c([N+](=O)[O-])c(NCc3ccccc3)n2)c1,39*,-2,0,0
O=c1[nH]cc(CN2CCOCC2)c(=O)[nH]1,-4,-2,2,43*
c1cncc(CNc2ccc3c(c2)OCO3)c1,0,.,.,.
OCCOCCN1CCN(C2=Nc3ccccc3Sc3ccccc32)CC1,-2,2,1,0
O=C(O)CCCc1ccc2ccc3cccc4ccc1c2c34,-7,1,1,-1
CCOc1ccc(N2C(=O)C3C(c4ccc(O)cc4)NC(CCSC)(C(=O)OC)C3C2=O)cc1 (configuration not stated),3,-7,0,44*
CCN(CC)CCOC(=O)c1ccc(N/C=C(/C#N)c2nc(-c3ccc(OC)cc3)cs2)cc1,?,-13,0,0
CNC[C@H]1OCCCC[C@@H](C)Oc2ccc(N(C)C)cc2C(=O)N([C@H](C)CO)C[C@@H]1C,.,-4,-1,-1
Cc1ccc(S(=O)(=O)N(C)C[C@H]2OCCCC[C@H](C)Oc3ccc(NC(=O)Nc4c(C)noc4C)cc3C(=O)N([C@H](C)CO)C[C@@H]2C)cc1,.,22,0,0
O=C(NC(=S)Nc1ccc(CN2CCOCC2)cc1)c1ccco1,0,-19,-2,0
CN1c2ccc(-c3ccccc3)cc2[C@@H]2[C@@H](CCN2S(=O)(=O)c2ccccc2F)[C@@H]1CO,.,13,-3,0
O=C(NCC[C@@H]1CC[C@H](NC(=O)C2CCCC2)[C@@H](CO)O1)c1cnccn1,.,-34,2,0
CCOC(=O)c1csc(NC(=O)c2ccc(OCC)cc2)n1,-2,-11,1,43*
C=C1C(=O)[C@]23C[C@H]1CC[C@H]2[C@]1(C)[C@@H](OC(C)=O)CC[C@@](C)(C(=O)O)[C@H]1C[C@@H]3O,.,4,8.6*,1
CCOC(=O)C1CCN(S(=O)(=O)c2ccc(C(C)(C)C)cc2)CC1,-3,-2,-1,43*
O=C(N/N=C/c1cccnc1)c1ccc(Cl)c(Cl)c1,-7,-2,2,0
CO[C@@H]1CN(C)C(=O)c2ccc(NS(=O)(=O)c3ccccc3)cc2OC[C@@H](C)N(C(=O)NC(C)C)C[C@H]1C,.,-2,1,0
CC(=O)c1ccc2c(c1)C1C=CCC1C(C(=O)O)N2 (configuration not stated),-19,-5,-2,44*
CCOc1ccc(C(=O)Nc2ccc(N3CCCC3)cc2)cc1,22*,.,.,.
CC1CC(C)CN(C(=O)/C=C/c2ccc(S(=O)(=O)N3CCOCC3)cc2)C1 (configuration not stated),-11,-1,8.4*,0
O=C(O)c1ccc(NS(=O)(=O)c2ccc(Cl)c(C(=O)Nc3ccccc3)c2)cc1,5,2,2,0
Cc1noc(C)c1NC(=O)N[C@@H]1CC[C@H](CC(=O)N2CCN(C)CC2)O[C@@H]1CO,.,-15,0,0
CCc1ccc(NC(=O)CSc2ccc(-c3ccco3)nn2)cc1,-1,-6,2,43*
COc1ccc(CCn2c(C)cc3c(c2=O)C(c2ccc4c(c2)OCO4)C(C#N)=C(N)O3)cc1OC (configuration not stated),51*,.,.,.
